The values that follow come from ChEMBL document CHEMBL1136119, “Novel IKK inhibitors: beta-carbolines” (Bioorg Med Chem Lett, 2003).

Some results are limits rather than exact numbers.

Broadly, the IC50 is the concentration needed to halve the response being measured. Broadly, the inhibition is the drop in the measured response relative to a control, in per cent. The term EC50 denotes the concentration that produces a half-maximal response. A high value points to a less potent agent.

In one assay the target is Casein kinase II (Homo sapiens, UniProt P19784+P67870+P68400). The assay can be described thus: Inhibitory activity against CKII kinase. The format is protein-complex assay.
Casein kinase II, sequence (P67870 whole entry): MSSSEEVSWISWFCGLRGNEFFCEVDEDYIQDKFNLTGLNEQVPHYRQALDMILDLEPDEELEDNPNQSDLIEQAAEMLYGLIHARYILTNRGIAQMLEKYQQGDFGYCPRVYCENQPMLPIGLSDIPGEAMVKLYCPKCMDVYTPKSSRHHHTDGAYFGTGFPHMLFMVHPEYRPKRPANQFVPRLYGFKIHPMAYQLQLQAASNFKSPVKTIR
Casein kinase II, sequence (P68400 whole entry): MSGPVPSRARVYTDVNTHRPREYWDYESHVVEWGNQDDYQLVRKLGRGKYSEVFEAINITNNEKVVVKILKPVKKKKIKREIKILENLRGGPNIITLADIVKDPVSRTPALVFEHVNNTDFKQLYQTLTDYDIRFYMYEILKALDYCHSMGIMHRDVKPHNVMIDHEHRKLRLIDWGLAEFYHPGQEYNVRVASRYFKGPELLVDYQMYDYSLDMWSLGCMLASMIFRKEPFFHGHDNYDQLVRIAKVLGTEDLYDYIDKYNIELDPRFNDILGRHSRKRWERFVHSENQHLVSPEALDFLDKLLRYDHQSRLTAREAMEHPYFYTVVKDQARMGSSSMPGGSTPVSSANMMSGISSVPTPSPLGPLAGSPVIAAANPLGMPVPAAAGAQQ
Casein kinase II, sequence (P19784 whole entry): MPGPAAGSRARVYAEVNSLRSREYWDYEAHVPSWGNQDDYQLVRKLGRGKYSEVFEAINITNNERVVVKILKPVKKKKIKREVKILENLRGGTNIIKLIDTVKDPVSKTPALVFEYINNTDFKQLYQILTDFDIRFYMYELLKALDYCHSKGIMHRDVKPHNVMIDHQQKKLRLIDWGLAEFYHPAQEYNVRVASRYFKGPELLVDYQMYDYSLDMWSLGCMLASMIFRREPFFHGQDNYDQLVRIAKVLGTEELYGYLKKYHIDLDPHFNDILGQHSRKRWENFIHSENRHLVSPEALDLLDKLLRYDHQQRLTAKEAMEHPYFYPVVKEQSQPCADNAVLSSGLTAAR
Assay [1] concerns the target T1, Inhibitor of nuclear factor kappa-B kinase subunit beta (Homo sapiens, UniProt O14920).
T1 sequence (O14920 whole entry): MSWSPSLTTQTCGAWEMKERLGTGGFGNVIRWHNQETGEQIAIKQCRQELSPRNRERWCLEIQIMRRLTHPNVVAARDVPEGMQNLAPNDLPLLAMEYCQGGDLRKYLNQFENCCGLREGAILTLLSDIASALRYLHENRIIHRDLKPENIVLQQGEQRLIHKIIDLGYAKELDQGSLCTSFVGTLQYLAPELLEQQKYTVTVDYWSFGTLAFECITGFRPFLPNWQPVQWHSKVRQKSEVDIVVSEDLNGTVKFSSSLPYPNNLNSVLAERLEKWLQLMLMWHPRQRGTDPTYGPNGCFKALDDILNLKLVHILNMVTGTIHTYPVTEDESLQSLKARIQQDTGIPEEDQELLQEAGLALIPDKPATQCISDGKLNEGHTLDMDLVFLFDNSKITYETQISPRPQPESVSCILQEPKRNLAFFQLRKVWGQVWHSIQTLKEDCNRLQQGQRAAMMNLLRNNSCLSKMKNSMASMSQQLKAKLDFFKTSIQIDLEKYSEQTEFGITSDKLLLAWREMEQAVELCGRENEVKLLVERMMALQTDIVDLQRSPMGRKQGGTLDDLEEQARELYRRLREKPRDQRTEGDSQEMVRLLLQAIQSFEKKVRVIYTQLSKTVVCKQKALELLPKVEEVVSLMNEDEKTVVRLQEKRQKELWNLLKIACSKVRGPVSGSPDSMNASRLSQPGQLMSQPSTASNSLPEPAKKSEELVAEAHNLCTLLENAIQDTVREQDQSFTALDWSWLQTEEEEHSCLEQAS
The assay can be described thus: Inhibitory activity against IkappaB kinase(IKK) isolated from HeLa cells activated with recombinant […] in an ELISA phosphorylation assay. The assay is classed as cell-free. In general terms: An ELISA detects its analyte on a solid surface through an enzyme-linked reagent.

Assay [2] deals with T2, cAMP-dependent protein kinase (PKA) (Homo sapiens, UniProt P22694+P17612+P22612). The assay can be described thus: Inhibitory activity against protein kinase A. The format is protein assay.
The target in a further assay is Protein kinase C (PKC). As to the kind of experiment: Inhibitory activity against protein kinase C. The format is protein assay.
The test system of the next assay is HeLa. As to the kind of experiment: Inhibition of IkappaB kinase(IKK) from HeLa cells activated by recombinant MEKK1 in ELISA at 25 uM. The assay is classed as cell-based. The conditions noted are these: Homo sapiens.
Assay [3] has as its target Protein kinase C (PKC) (Homo sapiens) (UniProt O94806+P41743+P17252+P05129+Q05655+P05771+Q05513+Q02156+P24723+Q15139+Q04759). As to the kind of experiment: Inhibition of Protein kinase C at 25 uM. The format is protein assay.
For assay [4], the target named is T2, cAMP-dependent protein kinase (PKA). The assay can be described thus: Inhibition of Protein kinase A at 25 uM. The format is protein assay.
For assay [5], the target named is Casein kinase II (Homo sapiens) (UniProt P67870+P68400+P19784). The assay can be described thus: Inhibition of the casein kinase CKII at 25 uM. The format is protein-complex assay.
The next assay concerns Mus musculus. As to the kind of experiment: Systemic level of TNF-alpha after oral administration in mice. The assay is classed as functional. The gist of the method:
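Female BALB/c mice given compound orally (50 mg/kg, 5 mL/kg), followed by intraperitoneal E. coli LPS (serotype 0127:B8); blood taken by cardiac puncture into heparin after CO2 euthanasia, spun at 4 °C, and plasma TNF-α measured relative to vehicle-treated controls.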

Assay [6] has as its target NF-kappa-B essential modulator (Homo sapiens, UniProt Q9Y6K9). The assay can be described thus: Inhibition of GST-IkB phosphorylation by TNF-alpha stimulated HeLa cell lysate (IP-IKKgamma). The format is functional, cell-free. In outline:
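Endogenous IKK complex immunoprecipitated with anti-IKKγ antibody from HeLa cells stimulated with TNF-α (20 ng/mL, 5 min) and lysed in NP-40 IP buffer; beads preincubated with varying inhibitor concentrations 30 min at 30 °C; reaction started with bacterially expressed GST-IκB[5-55] plus MgATP with [γ-32P]ATP, 30 min at 30 °C; phosphorylated substrate quantified by SDS-PAGE and phosphorimaging; IC50.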

NF-kappa-B essential modulator, sequence (Q9Y6K9 whole entry): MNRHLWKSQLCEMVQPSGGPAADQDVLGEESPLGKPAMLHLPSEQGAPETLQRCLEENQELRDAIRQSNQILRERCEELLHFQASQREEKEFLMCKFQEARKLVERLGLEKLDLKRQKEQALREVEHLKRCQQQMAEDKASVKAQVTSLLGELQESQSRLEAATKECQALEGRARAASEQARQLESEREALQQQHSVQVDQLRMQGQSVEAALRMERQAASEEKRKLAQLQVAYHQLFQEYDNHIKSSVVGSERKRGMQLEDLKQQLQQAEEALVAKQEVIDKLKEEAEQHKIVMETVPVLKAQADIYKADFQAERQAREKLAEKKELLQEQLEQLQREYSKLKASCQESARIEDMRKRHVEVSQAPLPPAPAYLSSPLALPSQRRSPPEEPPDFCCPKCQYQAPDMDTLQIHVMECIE

On to `O=[N+]([O-])c1cc(Cl)cc2c3cc[nH]cc-3nc12`, for which the IC50 against Casein kinase II was over 25 µM; in [1] it was 4 µM; in [2], over 25 µM; on Protein kinase C (PKC), over 25 µM.
With `CS(=O)(=O)Nc1cc(Cl)cc2c3cc[nH]cc-3nc12`, the IC50 against Casein kinase II was over 25 µM; in assay [1], 8.3 µM; in [2], over 25 µM; against Protein kinase C (PKC) it was over 25 µM.
For the compound `COc1ccccc1C(=O)Nc1cc(Cl)cc2c1[nH]c1cnccc12`, the IC50 against Casein kinase II is over 25 µM; in assay [1], over 20 µM; in assay [2], over 25 µM; at Protein kinase C (PKC) it was over 25 µM.
For the compound `Oc1c(Cl)cc2c3cc[nH]cc-3nc2c1Cl`, the IC50 on Casein kinase II is over 25 µM; in assay [1], 11 µM; in assay [2], over 25 µM; against Protein kinase C (PKC), over 25 µM.
Consider `O=C(Nc1cc(Cl)cc2c1[nH]c1cnccc12)c1ccccc1`, for which the concentration for half-maximal inhibition (IC50) is over 25 µM against Casein kinase II, 0.7 µM in assay [1], over 25 µM in assay [2] and over 25 µM against Protein kinase C (PKC).
Turning to `Clc1cc(Cl)c2[nH]c3cnccc3c2c1`, the IC50 on Casein kinase II is over 25 µM; in assay [1] it was 0.2 µM; in [2], over 25 µM; against Protein kinase C (PKC) it was over 25 µM.
With `COC(=O)Nc1cc(Cl)cc2c3cc[nH]cc-3nc12`, the 50% inhibitory concentration (IC50) was over 25 µM on Casein kinase II, 0.7 µM in assay [1], over 25 µM in assay [2] and over 25 µM on Protein kinase C (PKC).
For the compound `O=C(Nc1cc(Cl)cc2c1[nH]c1cnccc12)c1ccncc1`, the IC50 on Casein kinase II is over 25 µM; in [1] it was 0.3 µM; in [2], over 25 µM; against Protein kinase C (PKC) it was over 25 µM.
In the case of `N#Cc1ccc2[nH]c3cnccc3c2c1`, in assay [1], the IC50 amounted to 1.1 µM.
Take `O=C(Cc1ccccn1)Nc1cc(Cl)cc2c1[nH]c1cnccc12`: the IC50 is over 25 µM against Casein kinase II, 3 µM in [1], over 25 µM in assay [2] and over 25 µM against Protein kinase C (PKC).
Regarding `Brc1ccc2[nH]c3cnccc3c2c1`, the IC50 against Casein kinase II was over 25 µM; in assay [1] it was 0.6 µM; in assay [2] it was over 25 µM; on Protein kinase C (PKC) it was over 25 µM.
As to `CNc1cc(Cl)cc2c3cc[nH]cc-3nc12`, the 50% inhibitory concentration (IC50) in assay [1] worked out at 1.8 µM.
`O=C(CCCO)Nc1cc(Cl)cc2c3cc[nH]cc-3nc12`: the IC50 against Casein kinase II was over 25 µM; in assay [1], over 20 µM; in assay [2], over 25 µM; against Protein kinase C (PKC), over 25 µM.
Consider `FC(F)(F)c1ccc2[nH]c3cnccc3c2c1`, for which, in assay [1], the IC50 stood at 1.1 µM.
Regarding `COc1ccc2[nH]c3cnccc3c2c1Br`, the inhibition in the assay on HeLa came out at 90%; in [3], 65%; in [4] it was 10%; in assay [5], 75%. For the same compound, the figures for the IC50 (against Casein kinase II; in assay [1]; on Protein kinase C (PKC)) were 2 µM, 1 µM and 15 µM, respectively.
Regarding `Clc1cc2c([nH]c3cnccc32)c(Cl)c1OCC1CC1`, the IC50 against Casein kinase II is over 25 µM; in [1] it was 0.08 µM; in assay [2] it was over 25 µM; against Protein kinase C (PKC) it was over 25 µM.
For `O=C(Nc1cc(Cl)cc2c1[nH]c1cnccc12)c1ccccn1`, the IC50 was over 25 µM against Casein kinase II, 1 µM in assay [1], over 25 µM in [2] and over 25 µM against Protein kinase C (PKC).
Regarding `COc1ccc2[nH]c3cnccc3c2c1`, the IC50 at Casein kinase II was over 25 µM; in [1], 4 µM; in [2], over 25 µM; against Protein kinase C (PKC) it was over 25 µM.
`O=C(Oc1c(Cl)cc2c3cc[nH]cc-3nc2c1Cl)N1CCOCC1`: the IC50 in assay [1] came to 3.2 µM.
For the compound `Clc1ccc2[nH]c3cnccc3c2c1`, the IC50 against Casein kinase II was over 25 µM; in [1], 0.6 µM; in assay [2], over 25 µM; against Protein kinase C (PKC), over 25 µM.
Turning to `CC(=O)Nc1cc(Cl)cc2c3cc[nH]cc-3nc12`, the IC50 against Casein kinase II is over 25 µM; in [1], 0.6 µM; in [2], over 25 µM; against Protein kinase C (PKC), over 25 µM.
For the compound `COc1ccc(C(=O)Nc2cc(Cl)cc3c2[nH]c2cnccc23)cc1`, the IC50 is over 25 µM at Casein kinase II, 1.3 µM in assay [1], over 25 µM in assay [2] and over 25 µM against Protein kinase C (PKC).
Turning to `Clc1cc2c3cc[nH]cc-3nc2c(Cl)c1OCC1CCCCC1`, the IC50 at Casein kinase II was over 25 µM; in assay [1], 3 µM; in [2] it was over 25 µM; against Protein kinase C (PKC) it was over 25 µM.
For `O=S(=O)(Nc1cc(Cl)cc2c1[nH]c1cnccc12)c1ccccc1`, the IC50 at Casein kinase II was over 25 µM; in assay [1], over 20 µM; in [2] it was over 25 µM; on Protein kinase C (PKC), over 25 µM.
As for `CNC(=O)Nc1cc(Cl)cc2c3cc[nH]cc-3nc12`, the concentration for half-maximal inhibition (IC50) against Casein kinase II was over 25 µM; in [1] it was over 20 µM; in assay [2], over 25 µM; at Protein kinase C (PKC), over 25 µM.
For the compound `CCOc1c(Cl)cc2c3cc[nH]cc-3nc2c1Cl`, the concentration for half-maximal inhibition (IC50) is over 25 µM against Casein kinase II, 0.14 µM in [1], over 25 µM in assay [2] and over 25 µM on Protein kinase C (PKC).
As to `O=C(Nc1cc(Cl)cc2c1[nH]c1cnccc12)c1cccnc1`, the Reduction in the assay on Mus musculus was 60%. The IC50 on Casein kinase II is over 25 µM; in assay [1], 0.1 µM; in assay [2], over 25 µM; against Protein kinase C (PKC) it was over 25 µM. The same compound gave an EC50 in [6] of 0.15 µM.
Regarding `Clc1cc(NCc2ccccc2)c2[nH]c3cnccc3c2c1`, the IC50 on Casein kinase II was over 25 µM; in assay [1], over 20 µM; in assay [2] it was over 25 µM; against Protein kinase C (PKC) it was over 25 µM.
Consider `COc1cccc(C(=O)Nc2cc(Cl)cc3c2[nH]c2cnccc23)c1`, for which the concentration for half-maximal inhibition (IC50) on Casein kinase II is over 25 µM; in assay [1] it was 0.6 µM; in assay [2], over 25 µM; against Protein kinase C (PKC), over 25 µM.
`O=C(Nc1cc(Cl)cc2c1[nH]c1cnccc12)N1CCOCC1`: the concentration for half-maximal inhibition (IC50) is over 25 µM at Casein kinase II, over 20 µM in assay [1], over 25 µM in assay [2] and over 25 µM against Protein kinase C (PKC).
Regarding `COc1c(Cl)cc2c3cc[nH]cc-3nc2c1Cl`, the IC50 on Casein kinase II is over 25 µM; in assay [1], 0.17 µM; in [2] it was over 25 µM; at Protein kinase C (PKC), over 25 µM.
With `Nc1cc(Cl)cc2c3cc[nH]cc-3nc12`, the IC50 in assay [1] came out at 1.3 µM.
As to `Fc1ccc2[nH]c3cnccc3c2c1`, the IC50 against Casein kinase II was over 25 µM; in [1], 2 µM; in assay [2], over 25 µM; on Protein kinase C (PKC), over 25 µM.
In the case of `CN(C)c1cc(Cl)cc2c3cc[nH]cc-3nc12`, the IC50 in assay [1] turned out to be 1.8 µM.
With `c1ccc2c(c1)[nH]c1cnccc12` [NORHARMANE], the IC50 is over 25 µM against Casein kinase II, 15 µM in assay [1], over 25 µM in assay [2] and over 25 µM against Protein kinase C (PKC).
